The results in this text go back to ChEMBL document CHEMBL1123113, “"Reverse" and "symmetrical" analogues of actinomycin D: metabolic activation and in vitro and in vivo tumor growth inhibitory activities” (J Med Chem, 1985).

Molecules are shown by their SMILES.

One assay has as its system CCRF-CEM. As to the kind of experiment: Inhibitory dose required for the inhibition of human lymphoblastic leukemia cells(CCRF-CEM). It is filed as functional. Particulars: read-out: ID50 (the source's name).
In assay [1] the test system is Mus musculus. As to the kind of experiment: Antitumor activity against P388 leukemia cells in terms of percentage increase in life span in mice at an optimal dose of 450 ug/kg administered ip. It is filed as functional.
The species named for assay [2] is Mus musculus. As to the kind of experiment: Antitumor activity against B16 melanoma in terms of percentage increase in life span in mice after 65 days. The class given is functional.
Assay [3] deals with Mus musculus. As to the kind of experiment: Antitumor activity against P388 leukemia cells in terms of median survival time of mice at an optimal dose of 450 ug/kg administered ip. The class given is functional.
Assay [4] concerns Mus musculus. As to the kind of experiment: Antitumor activity against B16 melanoma in terms of median survival time of mice at an optimal dose of 300 ug/kg administered ip. It is filed as functional.
In assay [5] the test system is Mus musculus. As to the kind of experiment: In vivo antitumor activity was determined against B16 melanoma in mice as number of mice survived after administration of 300 ug/Kg dose of compound; Value represented as no of survivors/ treated = 3/9. The class given is functional.
The species entered for assay [6] is Rattus norvegicus. As to the kind of experiment: Compound tested for NADPH oxidation in rat hepatic mycrosomal incubation. The class given is functional. The method, boiled down: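 Phenobarbital-induced rat liver microsomes (300 µg), 37 °C, no epinephrine; NADPH 0.4 mM added to sample cuvette only. A340 followed; % oxidation = (1 − A340/A'340)×100 vs cuvette not activated by microsomes; % stimulation = (drug rate − basal rate)/basal rate ×100. Drugs in 150 mM KCl-50 mM Tris pH 7.4; triplicate analyses, mean ± standard error.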

The species named for assay [7] is Rattus norvegicus. As to the kind of experiment: Compound tested for adrenochrome formation in rat hepatic mycrosomal incubation. The class given is functional. The method, boiled down:
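Superoxide read as adrenochrome from epinephrine (in 0.01 N HCl) with phenobarbital-induced rat liver microsomes (300 µg) at 37 °C; NADPH 0.4 mM added to sample cuvette after 1 min. Rate at 480 nm (ε 4.02 mM-1 cm-1); drug ≤100 µM in 150 mM KCl-50 mM Tris pH 7.4; % stimulation over basal rate; triplicate, mean ± standard error.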

Assay [8] has as its system Mus musculus. As to the kind of experiment: In vivo antitumor activity was determined against P388 leukemia mice as number of mice survived after administration of 450 ug/Kg dose of compound; Value represented as no of survivors/ treated = 3/8. It is filed as functional.
Assay [9] has as its system Mus musculus. As to the kind of experiment: Antitumor activity against P388 leukemia cells in terms of percentage increase in life span in mice at an optimal dose of 375 ug/kg administered ip. It is filed as functional.
In assay [10] the test system is Mus musculus. As to the kind of experiment: Antitumor activity against B16 melanoma in terms of percentage increase in life span in mice at an optimal dose of 300 ug/kg administered ip. The class given is functional.
For assay [11], the species on record is Mus musculus. As to the kind of experiment: Dose providing an increase in the life span of 45% over control in P388 tumor bearing mice. It is filed as functional. Particulars: read-out: MED. In a few lines:
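MED is the ip dose in mg/kg, given on days 1, 5 and 9 starting 1 day after implantation, that gives a 45% increase in life span over control in P388-bearing mice. It was derived from plotted log-dose response data.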

For assay [12], the system named is Mus musculus. As to the kind of experiment: In vivo antitumor activity was determined against P388 leukemia mice as number of mice survived after administration of 375 ug/Kg dose of compound; Value represented as no of survivors/ treated = 4/8. It is filed as functional.
For assay [13], the system named is Mus musculus. As to the kind of experiment: Antitumor activity against P388 leukemia cells in terms of median survival time of mice at an optimal dose of 375 ug/kg administered ip. The class given is functional.
Assay [14] has as its system Mus musculus. As to the kind of experiment: In vivo antitumor activity was determined against B16 melanoma in mice as number of mice survived after administration of 300 ug/Kg dose of compound; Value represented as no of survivors/ treated = 5/9. It is filed as functional.
Assay [15] deals with P388. As to the kind of experiment: Inhibition of RNA synthesis was measured as the concentration required to cause 50% reduction (in 1h) in 2-[14C]uridine incorporation into acid precipitable material using P388 cells. The class given is functional, cell-based. The following applies: Mus musculus, P388, 1 h.
The test system of assay [16] is P388. As to the kind of experiment: Inhibition of DNA synthesis was measured as the concentration required to cause 50% reduction (in 1h) in methyl [3H]thymidine incorporation into acid precipitable material using P388 cells. It is filed as functional, cell-based. The following applies: Mus musculus. In general terms: Dividing cells build labelled thymidine or BrdU into new DNA.

What is called ILS is the gain in survival time of treated over control animals, in per cent. Lower therefore signals a small benefit in survival. `Cc1nc2c(C(=O)N[C@@H]3C(=O)N[C@H](C(C)C)C(=O)N4CCC[C@H]4C(=O)N(C)CC(=O)N(C)[C@@H](C(C)C)C(=O)O[C@@H]3C)c3nc4c(C(=O)N[C@@H]5C(=O)N[C@H](C(C)C)C(=O)N6CCC[C@H]6C(=O)N(C)CC(=O)N(C)[C@@H](C(C)C)C(=O)O[C@@H]5C)c(N)c(=O)c(C)c-4oc3c(C)c2o1` [listing 1 of 2 here]: the IC50 in the assay on CCRF-CEM came to 0.11 µM. Moreover, the ILS at 0.45 mg/kg with Mus musculus [1] is 277%. In addition, the ILS in the assay listed under Mus musculus [2] is recorded as 90%. The figures for the MST in the assay on Mus musculus [3] and in the assay on Mus musculus [4] were 42.5 days and 55 days, respectively. The Survivors in the assay with Mus musculus [5] and in the assay with Mus musculus [8] was 3 throughout. Moreover, the NADPH oxidation in the assay filed under Rattus norvegicus [6] is given as 21.3 nM min-1 (mg of protein)-1. In addition, the adrenochrome formation in the assay listed under Rattus norvegicus [7] was 6.04 nM min-1 (mg of protein)-1.
As for `Cc1c2oc3c(C)c4oc(-c5ccccc5)nc4c(C(=O)N[C@@H]4C(=O)N[C@H](C(C)C)C(=O)N5CCC[C@H]5C(=O)N(C)CC(=O)N(C)[C@@H](C(C)C)C(=O)O[C@@H]4C)c3nc-2c(C(=O)N[C@@H]2C(=O)N[C@H](C(C)C)C(=O)N3CCC[C@H]3C(=O)N(C)CC(=O)N(C)[C@@H](C(C)C)C(=O)O[C@@H]2C)c(N)c1=O`, the IC50 in the assay on CCRF-CEM is 0.03 µM. Moreover, in the assay with Mus musculus [9], the ILS at 0.375 mg/kg was 382%. This compound displayed an ILS at 0.3 mg/kg in the assay on Mus musculus [10] of 103%. Further, in the assay listed under Mus musculus [11], the minimal effective dose turned out to be 0.03 mg/kg. For the same compound, the Survivors is listed as 4 with Mus musculus [12] and 5 in the assay on Mus musculus [14]. Moreover, the values for the MST with Mus musculus [13] and with Mus musculus [4] were 52 days and 59 days, respectively.
In the case of `Cc1nc2c(C(=O)N[C@@H]3C(=O)N[C@H](C(C)C)C(=O)N4CCC[C@H]4C(=O)N(C)CC(=O)N(C)[C@@H](C(C)C)C(=O)O[C@@H]3C)c3nc4c(C(=O)N[C@@H]5C(=O)N[C@H](C(C)C)C(=O)N6CCC[C@H]6C(=O)N(C)CC(=O)N(C)[C@@H](C(C)C)C(=O)O[C@@H]5C)c(N)c(=O)c(C)c-4oc3c(C)c2o1` [listing 2 of 2 here], the IC50 was 0.09 µM in the assay on P388 [15] and 1.01 µM in the assay with P388 [16].
